The values below come from ChEMBL document CHEMBL1136985, “New pyridinone derivatives as potent HIV-1 nonnucleoside reverse transcriptase inhibitors” (J Med Chem, 2009).

Data set [1] relates to Human immunodeficiency virus 1. Briefly: Antiviral activity against HIV1 NL4-3 with K103N mutant in human TZM-b1 cells assessed as beta-galactosidase activity after 48 hrs by single round replication assay. The format is functional, organism-based. Particulars: Human immunodeficiency virus 1, NL4-3, TZM-b1, 48 h. In a few lines: (§1)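 TZM-bl cells (DMEM, 5% heat-inactivated FBS) plated at 5000 cells/well and grown 48 h. Medium replaced with compound at 0.00128–4 µM. After 4 h, cells infected with NL4-3-derived RT-mutant virus equal to 100 ng p24. Virus stocks came from HEK293 cells transfected with sequence-verified mutant clones. At 48 h, cells lysed in PBS/0.1% NP-40/5 mM MgCl2 and β-galactosidase read with CPRG. EC50 taken from dose-response curves.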

Data set [2] deals with Human immunodeficiency virus 1. Briefly: Antiviral activity against HIV1 NL4-3 in human TZM-b1 cells assessed as beta-galactosidase activity after 48 hrs by single round replication assay. As to conditions: Human immunodeficiency virus 1, NL4-3, TZM-b1, 48 h.
The subject of data set [3] is Human immunodeficiency virus 1. Briefly: Antiviral activity against HIV1 NL4-3 with L100I mutant in human TZM-b1 cells assessed as beta-galactosidase activity after 48 hrs by single round replication assay. The format is functional, organism-based. As to conditions: Human immunodeficiency virus 1, NL4-3, TZM-b1, 48 h. An outline of the steps:
as §1

A short description of data set [4]: Selectivity index, ratio of CC50 for human HeLaP4 cells to EC50 for HIV1 NL4-3. The format is toxicity, cell-based. Particulars: read-out: Ratio CC50/EC50. An outline of the steps:
(§2)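 Viability by WST-1 absorbance at 570 nm relative to drug-free control. Divided by EC50 from the 48 h β-galactosidase infection assay with NL4-3 in the same cell type.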

In data set [5] the test system is Human immunodeficiency virus 1. Briefly: Antiviral activity against HIV1 NL4-3 with V108I mutant in human TZM-b1 cells assessed as beta-galactosidase activity after 48 hrs by single round replication assay. The format is functional, organism-based. As to conditions: Human immunodeficiency virus 1, NL4-3, TZM-b1, 48 h. An outline of the steps:
as §1

Data set [6] has as its system Human immunodeficiency virus 1. Briefly: Antiviral activity against HIV1 NL4-3 with Y181C mutant in human HeLaP4 cells assessed as beta-galactosidase activity after 48 hrs by single round replication assay. Particulars: Human immunodeficiency virus 1, NL4-3, HeLaP4, 48 h. Type of data set: functional, organism-based.
For data set [7], the system named is Human immunodeficiency virus 1. Briefly: Antiviral activity against wild type HIV1 NL4-3 in human HeLaP4 cells assessed as beta-galactosidase activity after 48 hrs. As to conditions: Human immunodeficiency virus 1, NL4-3, HeLaP4, 48 h. The format is functional, organism-based. In a few lines:
(§3)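 Cells plated at 5000/well, incubated 48 h, then medium replaced with compound (0.00128 to 4 µM). Infection 4 h later with cell-free NL4-3 virus equivalent to 100 ng p24. At 48 h postinfection cells lysed in PBS with 0.1% NP-40 and 5 mM MgCl2. β-Galactosidase read with chlorophenol red β-D-galactopyranoside. EC50 taken from dose-response curves.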

Data set [8] is described as follows: Selectivity index, ratio of CC50 for human TZM-b1 cells to EC50 for HIV1 NL4-3. Type of data set: toxicity, cell-based. Particulars: read-out: Ratio CC50/EC50. In a few lines: as §2
For data set [9], the system named is Human immunodeficiency virus 1. Briefly: Antiviral activity against HIV1 NL4-3 with K103N/Y181C double mutant in human TZM-b1 cells assessed as beta-galactosidase activity after 48 hrs by single round replication assay. Particulars: Human immunodeficiency virus 1, NL4-3, TZM-b1, 48 h.
Data set [10] has as its system Human immunodeficiency virus 1. Briefly: Antiviral activity against wild type HIV1 NL4-3 in human MT4 cells assessed as inhibition of virus-induced cytopathicity after 5 days by multiple round replication assay. Type of data set: functional, organism-based. Particulars: Human immunodeficiency virus 1, NL4-3, MT4, 120 h. In a few lines: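 MT-4 T cells in RPMI 1640 with 10% FBS were infected with NL4-3 (wild type or RT mutants) and exposed to a range of compound concentrations. After 5 days, viability of infected and mock-infected cells was read by WST-1 cleavage, giving EC50 against viral cytopathicity and CC50 together.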
Background: Damage to the host cells serves as the signal in cytopathic effect assays.

The subject of data set [11] is Human immunodeficiency virus 1. As to the kind of experiment: Antiviral activity against HIV1 NL4-3 with double K103N/L100I mutant in human MT4 cells assessed as inhibition of virus-induced cytopathicity after 5 days by multiple round replication assay. Type of data set: functional, organism-based. As to conditions: Human immunodeficiency virus 1, NL4-3, MT4, 120 h. An outline of the steps:
(§4)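 MT-4 human T-cells, cultured in RPMI 1640 with 10% heat-inactivated FBS at 37 °C, 5% CO2, infected with HIV-1 NL4-3-derived mutant strains, then exposed to a range of compound concentrations. After 5 days, viability of infected and mock-infected cells read by WST-1 tetrazolium cleavage.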

Data set [12] has as its system Human immunodeficiency virus 1. Briefly: Antiviral activity against HIV1 NL4-3 with K103N/V108I double mutant in human TZM-b1 cells assessed as beta-galactosidase activity after 48 hrs by single round replication assay. As to conditions: Human immunodeficiency virus 1, NL4-3, TZM-b1, 48 h.
Data set [13] concerns Human immunodeficiency virus 1. As to the kind of experiment: Antiviral activity against wild type HIV1 NL4-3 in human TZM-b1 cells assessed as beta-galactosidase activity after 48 hrs. The format is functional, organism-based. Particulars: Human immunodeficiency virus 1, NL4-3, TZM-b1, 48 h. An outline of the steps: as §3
The subject of data set [14] is Human immunodeficiency virus 1. As to the kind of experiment: Antiviral activity against HIV1 NL4-3 with K103N mutant in human MT4 cells assessed as inhibition of virus-induced cytopathicity after 5 days by multiple round replication assay. As to conditions: Human immunodeficiency virus 1, NL4-3, MT4, 120 h. The format is functional, organism-based. An outline of the steps: as §4

For data set [15], the system named is Human immunodeficiency virus 1. Briefly: Antiviral activity against HIV1 NL4-3 with Y181C mutant in human MT4 cells assessed as inhibition of virus-induced cytopathicity after 5 days by multiple round replication assay. Type of data set: functional, organism-based. As to conditions: Human immunodeficiency virus 1, NL4-3, MT4, 120 h. An outline of the steps:
as §4

The test system of data set [16] is Human immunodeficiency virus 1. As to the kind of experiment: Antiviral activity against HIV1 NL4-3 with L100I mutant in human MT4 cells assessed as inhibition of virus-induced cytopathicity after 5 days by multiple round replication assay. The format is functional, organism-based. Particulars: Human immunodeficiency virus 1, NL4-3, MT4, 120 h. An outline of the steps:
as §4

Data set [17] relates to Human immunodeficiency virus 1. Briefly: Antiviral activity against HIV1 NL4-3 with K103N/L100I double mutant in human TZM-b1 cells assessed as beta-galactosidase activity after 48 hrs by single round replication assay. The format is functional, organism-based. As to conditions: Human immunodeficiency virus 1, NL4-3, TZM-b1, 48 h. In a few lines: as §1
Data set [18] relates to Human immunodeficiency virus 1. Briefly: Antiviral activity against HIV1 NL4-3 with L100I/V108I double mutant in human TZM-b1 cells assessed as beta-galactosidase activity after 48 hrs by single round replication assay. Type of data set: functional, organism-based. Particulars: Human immunodeficiency virus 1, NL4-3, TZM-b1, 48 h. In a few lines:
as §1

Data set [19] has as its system Human immunodeficiency virus 1. As to the kind of experiment: Antiviral activity against HIV1 NL4-3 with Y181C mutant in human TZM-b1 cells assessed as beta-galactosidase activity after 48 hrs by single round replication assay. The format is functional, organism-based. Particulars: Human immunodeficiency virus 1, NL4-3, TZM-b1, 48 h. An outline of the steps:
as §1

The structures appear in SMILES notation.

For `CCOC(=O)c1c(O[C@@H]2C[C@H](C)C[C@H](C)C2)c(CC)c(C)[nH]c1=O`, the EC50 is above 10000 nM in data set [1]; above 10000 nM in data set [2]; 2200 nM in data set [3]; 5900 nM in data set [5]; 2000 nM in data set [6]; 36 nM in data set [7]. Further, the selectivity ratio in data set [4] amounted to 1780.
Turning to `CCc1c(C)[nH]c(=O)c(C(C)C)c1O[C@@H]1C[C@H](C)C[C@H](C)C1`, in data set [8], the selectivity ratio is above 82000. For the same molecule, the concentration giving a half-maximal response (EC50) in data set [9] is 642 nM; in data set [10], 2 nM; in data set [11] it was 84 nM; in data set [12], 105 nM; in data set [13], below 1 nM; in [14] it was 7 nM. Besides, the EC50 in data set [15] turned out to be 19 nM; in data set [1], 2 nM; in data set [2], 1100 nM; in data set [16], 6 nM; in data set [3] it was 2 nM; in [17], 44 nM. Moreover, the EC50 stood at 10 nM in [18] and 6 nM in data set [19].
`CCc1c(C)[nH]c(=O)c(CC)c1O[C@@H]1C[C@H](C)C[C@H](C)C1`: in [8], the selectivity ratio was above 67000. The EC50 in data set [9] is 359 nM; in data set [10], 2 nM; in data set [11], 145 nM; in [12], 107 nM; in data set [13] it was below 1 nM; in data set [14], 26 nM. In addition, the EC50 in [15] was found to be 49 nM; in [1] it was 5 nM; in data set [2], 5400 nM; in [16] it was 27 nM; in [3], 6 nM; in [17], 81 nM. The EC50 in data set [18] came to 115 nM; in data set [19], 15 nM.

The EC50 is the midpoint of the concentration-response curve.
